Test results taken from ChEMBL document CHEMBL1143742, “An antifungal agent inhibits an aminoacyl-tRNA synthetase by trapping tRNA in the editing site” (Science, 2007).
Converted amounts (≈) assume the structure as drawn. The source made the active and inactive calls. The calls are words filed in the database; no cut-off is given here.

Legend:
Aspergillus fumigatus = assay: Antifungal activity against Aspergillus fumigatus ATCC 13073; format: functional
Pichia kudriavzevii = assay: Antifungal activity against Candida krusei ATCC 44507; format: functional
Epidermophyton floccosum = assay: Antifungal activity against Epidermophyton floccosum ATCC 525066; format: functional
Saccharomyces cerevisiae [1] = assay: Antimicrobial activity against AN2690-resistant Saccharomyces cerevisiae ANA326 with CDC60 L315V mutation; format: functional
Saccharomyces cerevisiae [2] = assay: Antimicrobial activity against AN2690-resistant Saccharomyces cerevisiae ANA323 with CDC60 G405V mutation; format: functional
[3] = biological target: T1, Leucine--tRNA ligase, cytoplasmic (Saccharomyces cerevisiae S288c, UniProt P26637); assay: Inhibition of Saccharomyces cerevisiae cytoplasmic leucyl-tRNA synthetase after 20 mins
T1 sequence (P26637 whole entry): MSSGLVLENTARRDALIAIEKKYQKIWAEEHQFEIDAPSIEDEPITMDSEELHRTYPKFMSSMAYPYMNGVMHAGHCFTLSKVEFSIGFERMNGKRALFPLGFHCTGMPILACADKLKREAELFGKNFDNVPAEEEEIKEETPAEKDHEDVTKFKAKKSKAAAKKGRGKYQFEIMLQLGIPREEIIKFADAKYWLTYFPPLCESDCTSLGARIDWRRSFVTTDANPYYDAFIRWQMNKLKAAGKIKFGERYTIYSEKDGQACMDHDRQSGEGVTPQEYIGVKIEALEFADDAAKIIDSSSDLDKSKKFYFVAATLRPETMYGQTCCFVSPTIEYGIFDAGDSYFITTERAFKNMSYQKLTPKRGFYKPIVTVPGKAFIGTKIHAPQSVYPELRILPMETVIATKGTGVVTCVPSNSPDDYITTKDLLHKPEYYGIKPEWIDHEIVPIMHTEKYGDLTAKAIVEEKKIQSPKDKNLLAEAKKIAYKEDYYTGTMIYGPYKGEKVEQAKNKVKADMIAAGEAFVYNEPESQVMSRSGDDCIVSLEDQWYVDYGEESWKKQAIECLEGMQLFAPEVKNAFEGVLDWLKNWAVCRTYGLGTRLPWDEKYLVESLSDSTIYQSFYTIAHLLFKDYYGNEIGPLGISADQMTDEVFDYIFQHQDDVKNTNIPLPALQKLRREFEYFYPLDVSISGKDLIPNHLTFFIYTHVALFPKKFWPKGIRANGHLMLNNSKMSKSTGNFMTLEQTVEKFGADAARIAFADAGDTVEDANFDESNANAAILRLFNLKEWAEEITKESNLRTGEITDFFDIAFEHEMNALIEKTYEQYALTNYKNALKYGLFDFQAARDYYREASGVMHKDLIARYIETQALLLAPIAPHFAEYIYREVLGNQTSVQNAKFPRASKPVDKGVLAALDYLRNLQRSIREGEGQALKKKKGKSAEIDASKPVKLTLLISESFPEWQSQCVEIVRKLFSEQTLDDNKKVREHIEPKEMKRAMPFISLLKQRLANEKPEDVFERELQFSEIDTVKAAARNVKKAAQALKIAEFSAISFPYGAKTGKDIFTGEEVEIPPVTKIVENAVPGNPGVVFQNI
Method in brief: (§1)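 His6-tagged yeast Cdc60p (LeuRS) expressed in E. coli Rosetta 2(DE3), used at 2 nM. Buffer 50 mM HEPES-KOH pH 8.0, 30 mM MgCl2, 30 mM KCl, 20 µM [14C]leucine, 0.2 mg/mL brewer's yeast tRNA, 0.02% BSA, 1 mM DTT, 30 °C. TCA-precipitated Leu-tRNA counted. Ki from Lineweaver-Burk y-intercepts replotted against inhibitor.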

Malassezia pachydermatis = assay: Antifungal activity against Malassezia pachydermatis ATCC 96746; format: functional
Alternaria alternata = assay: Antifungal activity against Alternaria alternata ATCC 6663; format: functional
Malassezia furfur = assay: Antifungal activity against Malassezia furfur ATCC 44344; format: functional
Saccharomyces cerevisiae [4] = assay: Antimicrobial activity against Saccharomyces cerevisiae ATCC 201388; format: functional
[5] = test system: Cladosporium cladosporioides; assay: Antifungal activity against Cladosporium cladosporioides ATCC 16022; format: functional
Saccharomyces cerevisiae [6] = assay: Antimicrobial activity against AN2690-resistant Saccharomyces cerevisiae ANA322 with CDC60 C326F mutation; format: functional
Saccharomyces cerevisiae [7] = assay: Antimicrobial activity against AN2690-resistant Saccharomyces cerevisiae ANA358 with CDC60 S416L mutation; format: functional
[8] = Antifungal activity against Rhizopus microsporus ATCC 66276; format: functional
Saccharomyces cerevisiae [9] = assay: Inhibition of protein synthesis in Saccharomyces cerevisiae S288C after 15 mins; format: functional, organism-based
Method in brief: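 Mid-log S. cerevisiae S288C in SDM lacking leucine, given 0.25 µCi [14C]leucine plus compound over a range of concentrations. 15 min at 30 °C, then cold 10% TCA for 15 min at 4 °C. Precipitate filtered, washed with 5% TCA and scintillation-counted. Percent incorporation relative to untreated cells. Run twice and averaged.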

Candida tropicalis = assay: Antifungal activity against Candida tropicalis ATCC 13803; format: functional
Saccharomyces cerevisiae [10] = assay: Antimicrobial activity against Saccharomyces cerevisiae in synthetic defined media without leucine; format: functional
Saccharomyces cerevisiae [11] = assay: Antimicrobial activity against AN2690-resistant Saccharomyces cerevisiae ANA324 with CDC60 C326R mutation; format: functional
Penicillium chrysogenum = assay: Antifungal activity against Penicillium chrysogenum ATCC 10108; format: functional
Microsporum audouinii = assay: Antifungal activity against Microsporum audouinii ATCC 42558; format: functional
Candida albicans = assay: Antifungal activity against Candida albicans ATCC 90028; format: functional
[12] = biological target: T1, Leucine--tRNA ligase, cytoplasmic; assay: Binding affinity to Saccharomyces cerevisiae cytoplasmic leucyl-tRNA synthetase in presence of AMP
Method in brief: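 Equilibrium dialysis across a 5 kDa membrane in 50 mM HEPES-KOH pH 8.0, 30 mM MgCl2, 30 mM KCl. Both sides counted in triplicate by scintillation, bound = side B minus side A. Kd from Scatchard plot.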

Fusarium solani = assay: Antifungal activity against Fusarium solani ATCC 36031; format: functional
Saccharomyces cerevisiae [13] = assay: Antimicrobial activity against AN2690-resistant Saccharomyces cerevisiae ANA327 with CDC60 T314M mutation; format: functional
[14] = biological target: T1, Leucine--tRNA ligase, cytoplasmic; assay: Inhibition of Saccharomyces cerevisiae cytoplasmic leucyl-tRNA synthetase assessed as tRNA amino-acylation
Method in brief: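 Recombinant N-terminal His6-tagged yeast Cdc60p (2 nM) in 50 mM HEPES-KOH pH 8.0, 30 mM MgCl2, 30 mM KCl, 0.02% BSA, 1 mM DTT, 20 µM [14C]leucine, 0.2 mg/mL brewer's yeast tRNA at 30°C. Enzyme preincubated 20 min with compound, tRNA and leucine; started with 4 mM ATP. Timed aliquots TCA-precipitated on nitrocellulose filters and counted by scintillation; triplicates.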

Trichophyton benhamiae = assay: Antifungal activity against Trichophyton mentagrophytes ATCC 28185; format: functional, Arthroderma benhamiae
[15] = biological target: T1, Leucine--tRNA ligase, cytoplasmic; assay: Inhibition of Saccharomyces cerevisiae cytoplasmic leucyl-tRNA synthetase after 2 mins; method in brief: as §1
Saccharomyces cerevisiae [16] = assay: Antimicrobial activity against AN2690-resistant Saccharomyces cerevisiae ANA360 with CDC60 T319I mutation; format: functional
Nakaseomyces glabratus = assay: Antifungal activity against Candida glabrata ATCC 90030; format: functional
Cryptococcus neoformans = assay: Antifungal activity against Cryptococcus neoformans F285; format: functional
Saccharomyces cerevisiae [17] = assay: Antimicrobial activity against AN2690-resistant Saccharomyces cerevisiae ANA320 with CDC60 N415D mutation; format: functional
Nannizzia gypsea = assay: Antifungal activity against Microsporum gypseum ATCC 24103; format: functional
Saccharomyces cerevisiae [18] = assay: Antimicrobial activity against AN2690-resistant Saccharomyces cerevisiae ANA321 with CDC60 R316I mutation; format: functional
Trichophyton rubrum = assay: Antifungal activity against Trichophyton rubrum ATCC 18759; format: functional

## OB1OCc2cc(F)ccc21 [TAVABOROLE]
Aspergillus fumigatus
  MIC: 0.25 µg/mL (≈ 1.65 µM)
Pichia kudriavzevii
  MIC: 1 µg/mL (≈ 6.58 µM)
Epidermophyton floccosum
  MIC: 1 µg/mL (≈ 6.58 µM)
Saccharomyces cerevisiae [1]
  MIC: 16 µg/mL (≈ 105 µM)
Saccharomyces cerevisiae [2]
  MIC: 16 µg/mL (≈ 105 µM)
[3]
  Ki: 1.85 µM
Malassezia pachydermatis
  MIC: 1 µg/mL (≈ 6.58 µM)
Alternaria alternata
  MIC: 0.5 µg/mL (≈ 3.29 µM)
Malassezia furfur
  MIC: 1 µg/mL (≈ 6.58 µM)
Saccharomyces cerevisiae [4]
  MIC: 0.125 µg/mL (≈ 0.823 µM)
[5]
  MIC: 0.5 µg/mL (≈ 3.29 µM)
Saccharomyces cerevisiae [6]
  MIC: 16 µg/mL (≈ 105 µM)
Saccharomyces cerevisiae [7]
  MIC: 32 µg/mL (≈ 211 µM)
[8]
  MIC: 2 µg/mL (≈ 13.2 µM)
Saccharomyces cerevisiae [9]
  Activity: Active
Candida tropicalis
  MIC: 0.25 µg/mL (≈ 1.65 µM)
Saccharomyces cerevisiae [10]
  MIC: 0.06 µg/mL (≈ 0.395 µM)
Saccharomyces cerevisiae [11]
  MIC: 16 µg/mL (≈ 105 µM)
Penicillium chrysogenum
  MIC: 2 µg/mL (≈ 13.2 µM)
Microsporum audouinii
  MIC: 2 µg/mL (≈ 13.2 µM)
Candida albicans
  MIC: 0.5 µg/mL (≈ 3.29 µM)
[12]
  Kd: 20.8 µM
Fusarium solani
  MIC: 2 µg/mL (≈ 13.2 µM)
Saccharomyces cerevisiae [13]
  MIC: 32 µg/mL (≈ 211 µM)
[14]
  IC50: 2.1 µM
Trichophyton benhamiae
  MIC: 2 µg/mL (≈ 13.2 µM)
[15]
  Ki: 31.4 µM
Saccharomyces cerevisiae [16]
  MIC: 32 µg/mL (≈ 211 µM)
Nakaseomyces glabratus
  MIC: ≤ 0.125 µg/mL
Cryptococcus neoformans
  MIC: 0.25 µg/mL (≈ 1.65 µM)
Saccharomyces cerevisiae [17]
  MIC: 4 µg/mL (≈ 26.3 µM)
Nannizzia gypsea
  MIC: 2 µg/mL (≈ 13.2 µM)
Saccharomyces cerevisiae [18]
  MIC: 16 µg/mL (≈ 105 µM)
Trichophyton rubrum
  MIC: 2 µg/mL (≈ 13.2 µM)

## Cc1cc(F)ccc1B(O)O
[14]
  IC50: > 100 µM

## OB(O)c1ccc(F)cc1
[14]
  IC50: > 100 µM

## C[C@@H]1C[C@@H]([C@H](O)CC2CC(=O)NC(=O)C2)C(=O)[C@@H](C)C1 [CYCLOHEXIMIDE]
Saccharomyces cerevisiae [10]
  MIC: 0.5 µg/mL (≈ 1.78 µM)

## C/C=C/C/C=C/CCC(=O)[C@H]1O[C@H]1C(N)=O [CERULENIN]
Saccharomyces cerevisiae [10]
  MIC: 0.5 µg/mL (≈ 2.24 µM)

## OB1OCCc2cc(F)ccc21
[14]
  IC50: 96 µM

## O=C1OCc2cc(F)ccc21
[14]
  IC50: > 100 µM

## COCc1cc(F)ccc1B(O)O
[14]
  IC50: > 100 µM

## C[C@@H]1[C@H](O)[C@@H](C)/C=C/C=C/C=C/C=C/C=C/C=C/C=C/[C@H](O[C@@H]2O[C@H](C)[C@@H](O)[C@H](N)[C@@H]2O)C[C@@H]2O[C@](O)(C[C@@H](O)C[C@@H](O)[C@H](O)CC[C@@H](O)C[C@@H](O)CC(=O)O[C@H]1C)C[C@H](O)[C@H]2C(=O)O [AMPHOTERICIN B]
Saccharomyces cerevisiae [10]
  MIC: 1 µg/mL (≈ 1.08 µM)

## OC1OCc2cc(F)ccc21 (stereo not drawn)
[14]
  IC50: > 100 µM
